According to paper PMC3313684 (Journal of Natural Products, 2012):
Values after ≈ are worked out from the molar mass of the structure shown. Like-named read-outs stand apart in the source and are kept apart here.

Legend:
[1] = tested on: Neisseria gonorrhoeae; assay: Antimicrobial susceptibility, Neisseria gonorrhoeae; type: cell-based; details: for MIC Neisseria gonorrhoeae: broth microdilution; for MIC: Neisseria gonorrhoeae, read-out: MIC Neisseria gonorrhoeae
How it was run: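 Neisseria gonorrhoeae ATCC 49226 tested by broth microdilution following standard bacterial dilution guidelines. MIC taken as the lowest concentration inhibiting all visible growth (optically clear). Assays repeated on separate days.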

[2] = tested on: KAT-4 cells; assay: Anaplastic thyroid carcinoma cell line inhibition, KAT-4; type: cell-based, human; details: for GI50: Homo sapiens, KAT-4, read-out: KAT-4 GI50
How it was run: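 Growth inhibition by the NCI sulforhodamine B method. Cells were plated in RPMI1640 with 5% fetal bovine serum and grown 24 h. Serial dilutions of test compound were then added for 48 h. Plates were fixed with trichloroacetic acid, stained with sulforhodamine B and read by plate reader. GI50 is the concentration giving a 50% drop in net protein increase, calculated from optical density data.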

[3] = tested on: Micrococcus luteus; details: previously shown; cited from earlier work
[4] = tested on: Neisseria gonorrhoeae; details: previously shown; cited from earlier work
[5] = tested on: tubulin; assay: Inhibition of [3H]colchicine binding to tubulin; details: 10 μM compound, 1.0 μM tubulin, 5.0 μM [3H]colchicine
[6] = tested on: human umbilical vein endothelial cells (HUVEC); assay: HUVEC Matrigel cord formation assay; type: cell-based; details: 0.001 μg/mL, 24 h
[7] = tested on: SW1736 cells; assay: Anaplastic thyroid carcinoma cell line inhibition, SW1736; type: cell-based, human
[8] = tested on: Micrococcus luteus; assay: Antimicrobial susceptibility, Micrococcus luteus; type: cell-based; details: read-out: MIC Micrococcus luteus
How it was run: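 Broth microdilution susceptibility to an established standard for aerobic bacteria, strain Presque Isle 456. Test compound was reconstituted in a small volume of sterile DMSO and diluted in medium just before the assay. MIC was the lowest concentration that stopped all visible growth (optically clear). Assays were repeated on separate days.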

## Tris 3-Iodo-4,4′,5-trimethoxy-Z-stilbene 3′-O-phosphate [11h]
[1]
  MIC Neisseria gonorrhoeae: 32 to 64 µg/mL

## C1COCCN1.COc1ccc(/C=C\c2cc(I)c(OC)c(I)c2)cc1OP(=O)(O)O [12d, Morpholine 3,5-Diiodo-4,4′-dimethoxy-Z-stilbene 3′-O-phosphate]
[1]
  MIC Neisseria gonorrhoeae: < 0.5 µg/mL

## COc1ccc(/C=C\c2cc(I)c(OC)c(I)c2)cc1OP(=O)([O-])[O-].[K+].[K+] [12a, Potassium 3,5-Diiodo-4,4′dimethoxy-Z-stilbene 3′-O-phosphate]
[1]
  MIC: 0.5 to 4 µg/mL
[2]
  GI50: 0.38 to 0.44 µg/mL
[2]; KAT-4
  times less inhibitory than the phenols 9a and 9c: 10 ×

## Tryptophan-OMe 3-Iodo-4,4′,5-trimethoxy-Z-stilbene 3′-O-phosphate [11g]
[1]
  MIC Neisseria gonorrhoeae: 4 to 8 µg/mL

## COc1ccc(/C=C\c2cc(OC)c(OC)c(OC)c2)cc1OP(=O)([O-])[O-].[Na+].[Na+] [1b, fosbretabulin]
[3]
  MIC Micrococcus luteus: 25-100 μg/disk
[4]
  MIC Neisseria gonorrhoeae: 25-100 μg/disk

## Tryptophan-OMe 3,5-Diiodo-4,4′-dimethoxy-Z-stilbene 3′-O-phosphate [12g]
[1]
  MIC Neisseria gonorrhoeae: < 0.5 µg/mL

## COc1ccc(/C=C\c2cc(I)c(OC)c(I)c2)cc1OP(=O)([O-])[O-].[Li+].[Li+] [12c, Lithium 3,5-Diiodo-4,4′-dimethoxy-Z-stilbene 3′-O-phosphate]
[1]
  MIC: 0.5 to 2 µg/mL

## Morpholine 3-Iodo-4,4′,5-trimethoxy-Z-stilbene 3′-O-phosphate [11d]
[1]
  MIC Neisseria gonorrhoeae: 16 to 32 µg/mL

## COc1ccc(/C=C\c2cc(I)c(OC)c(I)c2)cc1OP(=O)([O-])[O-].[Na+].[Na+] [12b, Sodium 3,5-Diiodo-4,4′-dimethoxy-Z-stilbene 3′-O-phosphate]
[1]
  MIC: 32 to 64 µg/mL

## COc1ccc(/C=C\c2cc(I)c(OC)c(I)c2)cc1O [9c, 3,5-Diiodo-4,4′-dimethoxy-3′-hydroxy-Z-stilbene]
[5]
  inhibition of colchicine binding to tubulin, % inhibition ± SD: 100 ± 0.3%
[6]
  cord lengths and junction numbers: markedly reduced
[7]
  times less active against the SW1736 line than against KAT-4: 100 ×
[8]
  MIC: 4 to 16 µg/mL (≈ 7.87 to 31.5 µM)
[2]
  GI50: 0.039 to 0.063 µg/mL (≈ 0.0768 to 0.124 µM)

## COc1ccc(/C=C\c2cc(I)c(OC)c(OC)c2)cc1OP(=O)([O-])[O-].[K+].[K+] [11a, Potassium 3-Iodo-4,4′,5-trimethoxy-Z-stilbene 3′-O-phosphate]
[2]
  GI50: 0.37 to 0.43 µg/mL

## Piperdine 3,5-Diiodo-4,4′-dimethoxy-Z-stilbene 3′-O-phosphate [12e]
[1]
  MIC Neisseria gonorrhoeae: < 0.5 µg/mL

## COc1ccc(/C=C\c2cc(OC)c(OC)c(OC)c2)cc1O [1a, combretastatin A-4]
[3]
  MIC Micrococcus luteus: 25-100 μg/disk
[4]
  MIC Neisseria gonorrhoeae: 25-100 μg/disk

## Tris 3,5-Diiodo-4,4′dimethoxy-Z-stilbene 3′-O-phosphate [12h]
[1]
  MIC Neisseria gonorrhoeae: <0.5 to 2 µg/mL

## Glycine-OMe 3,5-Diiodo-4,4′-dimethoxy-Z-stilbene 3′-O-phosphate [12f]
[1]
  MIC Neisseria gonorrhoeae: <0.5 to 1 µg/mL

## COc1ccc(/C=C\c2cc(I)c(OC)c(OC)c2)cc1O [9a, 3-Iodo-4,4′,5-trimethoxy-3′-hydroxy-Z-stilbene]
[5]
  inhibition of colchicine binding to tubulin, % inhibition ± SD: 100 ± 0.8%
[6]
  cord lengths and junction numbers: markedly reduced
[7]
  times less active against the SW1736 line than against KAT-4: 100 ×
[8]
  MIC: 2 to 4 µg/mL (≈ 4.85 to 9.7 µM)
